From ChEMBL document CHEMBL1124765, “Synthesis and biological properties of novel phosphotriesters: a new approach to the introduction of biologically active nucleotides into cells” (J Med Chem, 1990)
Converted amounts (≈) assume the structure as drawn. “And” between values parts separate entries of the source, which are not always exact repeats. Equal entries are not always repeated.

Tests used:
[1] = tested on: Vesicular stomatitis virus; assay: Evaluated for the minimum inhibitory concentration (MIC) in primary rabbit kidney (PRK) by 50% against Vesicular stomatitis virus; type: functional
How it was run: (§1)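 Confluent primary rabbit kidney cell monolayers were infected with 100 CCID50 of virus. After 1 h adsorption, residual virus was removed and cells were incubated with serial compound concentrations. Cytopathogenicity was scored once it reached completion in untreated infected controls. The endpoint was the concentration reducing virus-induced cytopathogenicity by 50%.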

Mus musculus [2] = assay: Topical treatment of intracutaneous TK- herpes simplex virus type 1 of strain VMW 1837 infection of Nu/nu mice for mean day of appearance of skin lesions and/or paralysis of the hind legs at 3% concentration (v/v in DMSO); type: functional
How it was run: (§2)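 Inocula were TK⁻ HSV-1 at 10⁶ CCID50/0.05 mL or HSV-1 KOS at 10^4.7 PFU/0.05 mL. Test formulations in DMSO were applied topically four times daily for 5 days, starting at infection. Skin lesions, hind-leg paralysis and death were recorded daily for 28 (KOS) or 49 (TK⁻) days, with five mice per group.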

Human alphaherpesvirus 2 [3] = assay: Evaluated for the minimum inhibitory concentration (MIC) in primary rabbit kidney (PRK) by 50% against herpes simplex virus type-2 (HSV-2) with strains 196; type: functional
How it was run: (§3)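 Confluent primary rabbit kidney cell cultures infected with 100 CCID50 virus; after 1 h adsorption residual virus removed and cells incubated with varying compound concentrations. Cytopathogenicity scored when complete in infected untreated controls; MIC = concentration reducing virus-induced cytopathogenicity by 50%. Compounds tested as such or after preincubation in medium with 10% fetal calf serum, 24 h, 37 °C.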

Human alphaherpesvirus 1 [4] = assay: Evaluated for the minimum inhibitory concentration (MIC) in primary rabbit kidney (PRK) by 50% against herpes simplex virus type-1 (HSV-1) with strains F; type: functional; how it was run: as §3
Human alphaherpesvirus 1 [5] = assay: Evaluated for the minimum inhibitory concentration (MIC) in primary rabbit kidney (PRK) by 50% upon preincubation in medium containing 10% fetal calf serum at 37 degree Celsius for 24 hr against herpes simplex virus type-1 (HSV-1) with strain KOS; type: functional
How it was run: (§4)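 Compounds were preincubated in medium with 10% fetal calf serum for 24 h at 37 °C before addition to the cells. Confluent primary rabbit kidney monolayers were infected with 100 CCID50 of virus and adsorbed for 1 h. Residual virus was removed and cells were incubated with varying compound concentrations. The endpoint was 50% reduction of cytopathogenicity, read when infected controls reached full CPE.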

Human alphaherpesvirus 1 [6] = assay: Evaluated for the minimum inhibitory concentration (MIC) in primary rabbit kidney (PRK) by 50% against herpes simplex virus type-1 (HSV-1) with strains KOS; type: functional; how it was run: as §3
Human alphaherpesvirus 1 [7] = assay: Evaluated for the minimum inhibitory concentration (MIC) in primary rabbit kidney (PRK) by 50% against herpes simplex virus type-1 (HSV-1) with strains McIntyre; type: functional; how it was run: as §3
Human alphaherpesvirus 1 [8] = assay: (§5) Evaluated for the minimum inhibitory concentration (MIC) in primary rabbit kidney (PRK), by 50% upon preincubation in medium containing 10% fetal calf serum at 37 degree Celsius for 24 hr against TK- herpes simplex virus type 1 (TK- HSV-1) with s; type: functional; how it was run: as §4
Human alphaherpesvirus 1 [9] = assay: Evaluated for the minimum inhibitory concentration (MIC) in primary rabbit kidney (PRK), by 50% upon preincubation in medium containing 10% fetal calf serum at 37 degree Centigrade for 24 hr against herpes simplex virus type-1 (HSV-1) with strain Mc; type: functional; how it was run: as §4
Human alphaherpesvirus 1 [10] = assay: Evaluated for the minimum inhibitory concentration (MIC) in primary rabbit kidney (PRK) by 50% upon preincubation in medium containing 10% fetal calf serum at 37 degree Celsius for 24 hr against herpes simplex virus type-1 (HSV-1) with strain F; type: functional; how it was run: as §4
Vaccinia virus [11] = assay: Evaluated for the minimum inhibitory concentration (MIC) in primary rabbit kidney (PRK) by 50% against Vaccinia virus; type: functional; details: Orthopoxvirus vaccinia; how it was run: as §1
Human alphaherpesvirus 1 [12] = assay: as §5; type: functional; how it was run: as §4; remark: listed apart in the source
[13] = tested on: Vesicular stomatitis virus; assay: Evaluated for the minimum inhibitory concentration (MIC) in primary rabbit kidney (PRK), by 50% upon preincubation in medium containing 10% fetal calf serum at 37 degree Celsius for 24 hr against vesicular stomatitis virus; type: functional; how it was run: as §4
Human alphaherpesvirus 2 [14] = assay: Evaluated for the minimum inhibitory concentration (MIC) in primary rabbit kidney (PRK), by 50% upon preincubation in medium containing 10% fetal calf serum at 37 degree Celsius for 24 hr against herpes simplex virus type-2 (HSV-2) with strains G; type: functional; how it was run: as §4
Vaccinia virus [15] = assay: Evaluated for the minimum inhibitory concentration (MIC) in primary rabbit kidney (PRK), by 50% upon preincubation in medium containing 10% fetal calf serum at 37 degree Celsius for 24 hr against Vaccinia virus; type: functional; details: Orthopoxvirus vaccinia; how it was run: as §4
Oryctolagus cuniculus = species on record: Oryctolagus cuniculus; assay: Evaluated for the minimum cytotoxic concentration (MCC) upon preincubation of rabbit kidney cells in medium containing 10% fetal calf serum at 37 degree Celsius for 24 hr; type: functional
How it was run: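 Primary rabbit kidney cell cultures were exposed to compounds, some preincubated 24 h at 37 °C in medium with 10% fetal calf serum. The minimum cytotoxic concentration was the level causing a microscopically detectable change in normal cell morphology.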

Human alphaherpesvirus 2 [16] = assay: Evaluated for the minimum inhibitory concentration (MIC) in primary rabbit kidney (PRK), by 50% upon pre-incubation in medium containing 10% fetal calf serum at 37 degree Centigrade for 24 hr against herpes simplex virus type-2 (HSV-2) with strains 1; type: functional; how it was run: as §4
Human alphaherpesvirus 1 [17] = assay: Evaluated for the minimum inhibitory concentration (MIC) in primary rabbit kidney (PRK), by 50% against TK- herpes simplex virus type 1 (TK- HSV-1) with strain B2006; type: functional; how it was run: as §1
Human alphaherpesvirus 2 [18] = assay: Evaluated for the minimum inhibitory concentration (MIC) in primary rabbit kidney (PRK), by 50% upon pre-incubation in medium containing 10% fetal calf serum at 37 degree Centigrade for 24 hr against herpes simplex virus type-2 (HSV-2) with strains L; type: functional; how it was run: as §4
Human alphaherpesvirus 1 [19] = assay: Evaluated for the minimum inhibitory concentration (MIC) in primary rabbit kidney (PRK) by 50% against TK- herpes simplex virus type 1 (TK- HSV-1) with strain VMW 1837; type: functional; how it was run: as §1
Mus musculus [20] = assay: Topical treatment of intracutaneous TK- herpes simplex virus type 1 of strain VMW 1837 infection of Nu/nu mice for mean day of appearance of skin lesions and/or paralysis of the hind legs at 0.3% concentration (v/v in DMSO); type: functional; how it was run: as §2
Mus musculus [21] = assay: Topical treatment of intracutaneous TK- herpes simplex virus type 1 of strain VMW 1837 infection of Nu/nu mice for mean day of appearance of skin lesions and/or paralysis of the hind legs at 1% concentration (v/v in DMSO); type: functional; how it was run: as §2
Human alphaherpesvirus 2 [22] = assay: Evaluated for the minimum inhibitory concentration (MIC) in primary rabbit kidney (PRK) by 50% against herpes simplex virus type-2 (HSV-2) with strains Lyons; type: functional; how it was run: as §3
Mus musculus [23] = species on record: Mus musculus; assay: Mean time survival (MTS) of the mice at the end of 28 or 49 days.; type: functional; how it was run: as §2
[24] = pKa value was determined; type: physicochemical

CS(=O)(=O)c1ccc(OP(=O)(OCCOCn2cnc3c(O)nc(N)nc32)OCCOCn2cnc3c(O)nc(N)nc32)cc1
MIC [1]: > 200 µg/mL | Mean day appearance of lesions (Mus musculus [2]): 29.7 | MIC (Human alphaherpesvirus 2 [3]): 0.4 µg/mL (≈ 0.6 µM) | MIC (Human alphaherpesvirus 1 [4]): 0.7 µg/mL (≈ 1.05 µM) | MIC (Human alphaherpesvirus 1 [5]): 0.4 µg/mL (≈ 0.6 µM) | MIC (Human alphaherpesvirus 1 [6]): 0.7 µg/mL (≈ 1.05 µM) | MIC (Human alphaherpesvirus 1 [7]): 1 µg/mL (≈ 1.5 µM) | MIC (Human alphaherpesvirus 1 [8]): 40 µg/mL (≈ 60 µM) | MIC (Human alphaherpesvirus 1 [9]): 0.7 µg/mL (≈ 1.05 µM) | MIC (Human alphaherpesvirus 1 [10]): 0.4 µg/mL (≈ 0.6 µM) | MIC (Vaccinia virus [11]): > 200 µg/mL | MIC (Human alphaherpesvirus 1 [12]): 150 µg/mL (≈ 225 µM) | MIC [13]: > 200 µg/mL | MIC (Human alphaherpesvirus 2 [14]): 0.2 µg/mL (≈ 0.3 µM) | MIC (Vaccinia virus [15]): > 200 µg/mL | MCC (Oryctolagus cuniculus): 400 µg/mL | MCC (Oryctolagus cuniculus; Oryctolagus cuniculus, kidney, read-out: MCC): 400 µg/mL | MIC (Human alphaherpesvirus 2 [16]): 0.3 µg/mL (≈ 0.45 µM) | MIC (Human alphaherpesvirus 1 [17]): 150 µg/mL (≈ 225 µM) | MIC (Human alphaherpesvirus 2 [18]): 0.4 µg/mL (≈ 0.6 µM) | MIC (Human alphaherpesvirus 1 [19]): 70 µg/mL (≈ 105 µM) | Mean day appearance of lesions (Mus musculus [20]): 17.6 | Mean day appearance of lesions (Mus musculus [21]): 23.6 | MIC (Human alphaherpesvirus 2 [22]): 0.4 µg/mL (≈ 0.6 µM) | MTS (Mus musculus [23]): 40.2 days and 40.6 days and 33.4 days

CC(=O)O[C@H]1C[C@H](n2cc(C)c(=O)[nH]c2=O)O[C@@H]1COP(=O)(OC[C@H]1O[C@@H](n2cc(C)c(=O)[nH]c2=O)C[C@@H]1OC(C)=O)Oc1ccc(S(C)(=O)=O)cc1
pKa [24]: 7.83
